As usually defined, the EC50 is the concentration at which the effect is half-maximal.

The test system of data set [1] is Liver. The experiment in a line: Drug uptake in BALB/c mouse liver implanted with mouse 4T1 cells assessed per gram of tissue at 0.18 mg/kg, ip after 6 hrs by HPLC-based fluorescence analysis. The data set is classed as ADME, organism-based. As to conditions: in vivo. In short, it runs like this:
(§1)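 Female BALB/c mice bearing 4T1 thigh tumours received an i.p. dose in ethanol/PEG400/H2O (2/3/5) with 0.1% DMSO, or in saline, and were kept dark until killed. Tissues were weighed (100 mg), homogenised in CH3OH/DMSO/H2O (32/8/1) and centrifuged twice at 2300×g at 4°C. Supernatants were analysed by HPLC with fluorescence detection (λex 404/λem 654 nm or λex 400/λem 666 nm). n = 3 per time point.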

Data set [2] deals with 4T1. The data set can be described thus: Induction of necrosis in mouse 4T1 cells implanted in BALB/c mouse at 5 mg/kg, ip irradiated at 48 J/cm2 measured at 1 day post PDT by […]-based fluorescence microscopic analysis. In kind it is functional, organism-based. As to conditions: 0.18 mg/kg, in the assay text read “0.18 mg/kg” for “5 mg/kg”. In short, it runs like this:
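Skin-plus-tumor slides from 4T1-bearing mice 1 day after PDT; proteinase K treatment, then dual apoptosis/necrosis detection reagent at room temperature in dark, washed in PBS, examined by fluorescence microscopy.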

Data set [3] is described as follows: Drug uptake in BALB/c mouse large intestine implanted with mouse 4T1 cells assessed per gram of tissue at 0.18 mg/kg, ip after 12 hrs by HPLC-based fluorescence analysis. The data set is classed as ADME, organism-based. As to conditions: in vivo. In short, it runs like this:
as §1

Data set [4] can be described thus: Drug uptake in BALB/c mouse large intestine implanted with mouse 4T1 cells assessed per gram of tissue at 0.18 mg/kg, ip after 48 hrs by HPLC-based fluorescence analysis. The data set is classed as ADME, organism-based. As to conditions: in vivo. In short, it runs like this: as §1
Data set [5] concerns Lung. The experiment in a line: Drug uptake in BALB/c mouse lung implanted with mouse 4T1 cells assessed per gram of tissue at 0.18 mg/kg, ip after 72 hrs by HPLC-based fluorescence analysis. In kind it is ADME, organism-based. As to conditions: in vivo. In short, it runs like this:
as §1

Data set [6] concerns 4T1. The data set can be described thus: Drug uptake in mouse 4T1 cells implanted in BALB/c mouse assessed per gram of tissue at 0.18 mg/kg, ip after 6 hrs by HPLC-based fluorescence analysis. As to conditions: in vivo. The data set is classed as ADME, organism-based. In short, it runs like this: (§2)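 Female BALB/c mice with 4T1 cells (1 × 10^6 in HBSS) implanted in left rear thigh; single i.p. dose, 7 in ethanol/PEG400/H2O (2/3/5) with 0.1% DMSO, mono-L-aspartyl chlorin e6 in saline; kept dark until sacrifice. Tissues washed, frozen, homogenized in CH3OH/DMSO/H2O (32/8/1), centrifuged 2300×g; supernatant analysed by HPLC with fluorescence detection; three animals per time point.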

The test system of data set [7] is Stomach. The data set can be described thus: Drug uptake in BALB/c mouse stomach implanted with mouse 4T1 cells assessed per gram of tissue at 0.18 mg/kg, ip after 24 hrs by HPLC-based fluorescence analysis. The data set is classed as ADME, organism-based. As to conditions: in vivo. In short, it runs like this:
as §2

For data set [8], the system named is Heart. The experiment in a line: Drug uptake in BALB/c mouse heart implanted with mouse 4T1 cells assessed per gram of tissue at 0.18 mg/kg, ip after 72 hrs by HPLC-based fluorescence analysis. The data set is classed as ADME, organism-based. As to conditions: in vivo. In short, it runs like this: as §1
In data set [9] the test system is 4T1. The experiment in a line: Drug uptake in mouse 4T1 cells implanted in BALB/c mouse assessed per gram of tissue at 0.18 mg/kg, ip after 24 hrs by HPLC-based fluorescence analysis. The data set is classed as ADME, organism-based. As to conditions: in vivo. In short, it runs like this: as §2
Data set [10] has as its system Lung. The experiment in a line: Drug uptake in BALB/c mouse lung implanted with mouse 4T1 cells assessed per gram of tissue at 0.18 mg/kg, ip after 24 hrs by HPLC-based fluorescence analysis. The data set is classed as ADME, organism-based. As to conditions: in vivo. In short, it runs like this: as §1
The test system of data set [11] is Muscle tissue. The data set can be described thus: Drug uptake in BALB/c mouse muscle implanted with mouse 4T1 cells assessed per gram of tissue at 0.18 mg/kg, ip after 6 hrs by HPLC-based fluorescence analysis. The data set is classed as ADME, organism-based. As to conditions: in vivo. In short, it runs like this: as §1
Data set [12] is described as follows: Photocytotoxicity against mouse B16-F1 cells assessed as cell survival preincubated for 24 hrs followed by irradiation at 16 J/cm2 measured at 24 hrs by WST-8 assay. In kind it is functional, cell-based. As to conditions: B16-F1, light or radiation study. In short, it runs like this:
(§3)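 Cells (5 × 10^3/well) in DMEM with 10% FCS, 24 h at 37°C, 5% CO2; photosensitizer 1–50000 nM (1% DMSO final) for 24 h, washed, fresh medium. Irradiated with 100-W halogen lamp through λ>500 nm or λ>600 nm cutoff filter to 16 J·cm−2; WST-8 absorbance at 450 nm 24 h later, survival normalized to no-drug wells.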
In general terms: Tetrazolium assays rely on reduction of a dye to a coloured formazan, in cell work by metabolically active cells.

The nature of data set [13]: Drug uptake in BALB/c mouse small intestine implanted with mouse 4T1 cells assessed per gram of tissue at 0.18 mg/kg, ip after 24 hrs by HPLC-based fluorescence analysis. As to conditions: in vivo. In kind it is ADME, organism-based. In short, it runs like this:
as §2

Data set [14] relates to Liver. The data set can be described thus: Drug uptake in BALB/c mouse liver implanted with mouse 4T1 cells assessed per gram of tissue at 0.18 mg/kg, ip after 12 hrs by HPLC-based fluorescence analysis. In kind it is ADME, organism-based. As to conditions: in vivo. In short, it runs like this:
as §1

The test system of data set [15] is Lung. The experiment in a line: Drug uptake in BALB/c mouse lung implanted with mouse 4T1 cells assessed per gram of tissue at 0.18 mg/kg, ip after 6 hrs by HPLC-based fluorescence analysis. In kind it is ADME, organism-based. As to conditions: in vivo. In short, it runs like this:
as §1

Data set [16] in a line: Drug uptake in BALB/c mouse small intestine implanted with mouse 4T1 cells assessed per gram of tissue at 0.18 mg/kg, ip after 48 hrs by HPLC-based fluorescence analysis. As to conditions: in vivo. The data set is classed as ADME, organism-based. In short, it runs like this: as §2
Data set [17] has as its system 4T1. The experiment in a line: Drug uptake in mouse 4T1 cells implanted in BALB/c mouse assessed per gram of tissue at 0.18 mg/kg, ip after 48 hrs by HPLC-based fluorescence analysis. In kind it is ADME, organism-based. As to conditions: in vivo. In short, it runs like this:
as §2

In data set [18] the test system is Kidney. The experiment in a line: Drug uptake in BALB/c mouse kidney implanted with mouse 4T1 cells assessed per gram of tissue at 0.18 mg/kg, ip after 72 hrs by HPLC-based fluorescence analysis. As to conditions: in vivo. In kind it is ADME, organism-based. In short, it runs like this: as §1
Data set [19] is described as follows: Drug uptake in BALB/c mouse small intestine implanted with mouse 4T1 cells assessed per gram of tissue at 0.18 mg/kg, ip after 12 hrs by HPLC-based fluorescence analysis. In kind it is ADME, organism-based. As to conditions: in vivo. In short, it runs like this: as §2
The subject of data set [20] is Zone of skin. The experiment in a line: Drug uptake in BALB/c mouse skin implanted with mouse 4T1 cells assessed per gram of tissue at 0.18 mg/kg, ip after 24 hrs by HPLC-based fluorescence analysis. As to conditions: in vivo. In kind it is ADME, organism-based. In short, it runs like this:
as §2

Data set [21] relates to Mus musculus. The data set can be described thus: Drug uptake in mouse 4T1 cells implanted BALB/c mouse assessed as time for drug accumulation at 0.045 to 0.36 mg/kg, ip administered for 48 hrs followed by irradiation at 40 mW/cm2. As to conditions: in vivo.
In data set [22] the test system is Urinary bladder. The data set can be described thus: Drug uptake in BALB/c mouse bladder implanted with mouse 4T1 cells assessed per gram of tissue at 0.18 mg/kg, ip after 12 hrs by HPLC-based fluorescence analysis. As to conditions: in vivo. In kind it is ADME, organism-based. In short, it runs like this:
as §1

The test system of data set [23] is 4T1. The data set can be described thus: Antitumor activity against mouse 4T1 cells implanted in BALB/c mouse at 0.18 mg/kg, ip assessed as tumor growth inhibition administered for 48 hrs followed by irradiation at 40 mW/cm2 for 20.1 mins measured after 5 days by Vernier calipers. In kind it is functional, organism-based. In short, it runs like this: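 Female BALB/c mice carried 4T1 thigh tumours (1 × 10^6 cells) of 50–60 mm3. They were dosed i.p. at 250–31.25 nmol·kg−1 in ethanol/PEG400/H2O (2/3/5) containing 0.1% DMSO and kept dark. At 48 h the tumour was irradiated with a 100-W halogen lamp at 40 mW·cm−2 for 20.1 min. Tumour size was measured daily by caliper as length × width²/2 and normalised to day 0.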

The nature of data set [24]: Photocytotoxicity against rat RGK1 cells assessed as cell survival preincubated for 24 hrs followed by irradiation at 16 J/cm2 measured at 24 hrs by WST-8 assay. As to conditions: RGK1, light or radiation study. In kind it is functional, cell-based. In short, it runs like this:
as §3

Each structure is given as a SMILES string. Calls of active or inactive are those of the source.

In the case of `CN1CC2C3=N/C(=C(/c4c(F)c(F)c(S[C@@H]5O[C@H](CO)[C@@H](O)[C@H](O)[C@H]5O)c(F)c4F)C4=N/C(=C(/c5c(F)c(F)c(F)c(F)c5F)c5ccc([nH]5)/C(c5c(F)c(F)c(S[C@@H]6O[C@H](CO)[C@@H](O)[C@H](O)[C@H]6O)c(F)c5F)=C5/C=CC(=N5)C3c3c(F)c(F)c(F)c(F)c3F)C=C4)C2C1` (some centres undefined), the Drug uptake in data set [1] amounted to 109 ng/g; in data set [3] it was 41 ng; in data set [4], 17 ng/g; in [5], 7 ng/g; in data set [6] it was 5 ng; in data set [7], 31 ng/g. Besides, the Drug uptake in data set [8] amounted to 3.3 ng; in data set [9] it was 3 ng; in data set [10], 29 ng/g; in [11], 2.2 ng; in [13], 39 ng/g; in [14] it was 60 ng/g. For the same compound, the Drug uptake in data set [15] was 70 ng/g; in data set [16], 9.5 ng/g; in data set [17], 1.4 ng/g; in data set [18], 13 ng; in data set [19], 80 ng; in [20], 0 ng. In data set [22], this compound showed a Drug uptake of 95 ng/g. In addition, the result in data set [2] and in data set [23] was Active. For the same compound, the values for the EC50 in data set [12] and in data set [24] were 0.5 nM and 1 nM, respectively. Further, in data set [21], the Time was found to be 48 h.

Source of the values: ChEMBL document CHEMBL3734686, “Synthesis, Photophysical Properties, and Biological Evaluation of trans-Bisthioglycosylated Tetrakis(fluorophenyl)chlorin for Photodynamic Therapy” (J Med Chem, 2015).
